Here are results for three compounds from ChEMBL document CHEMBL1125908, “Substituted dihydrobenzopyran and dihydrobenzofuran thiazolidine-2,4-diones as hypoglycemic agents” (1991).

In test [1] the test system is 3T3-L1. The test is described as follows: In vitro fold stimulation of glucose transporter protein in 3T3-L1 adipocytes at a concentration of 10 uM. In kind it is functional, Mus musculus. The method, boiled down:
(§1)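 Differentiated 3T3-L1 adipocytes (days 7–11 after start of differentiation) exposed to compound in DMEM + 10% FBS, 0.1% DMSO final, medium renewed with fresh drug after 24 h, total 48 h. Triton X-100/EDTA/DTT extracts dot-blotted, probed with affinity-purified rabbit anti-GLUT1 (0.5 μg/mL) then 125I goat anti-rabbit IgG, gamma-counted; transporter quantified against basal-extract standard curve, fold over DMSO control.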

Test [2] relates to 3T3-L1. The test is described as follows: In vitro fold stimulation of glucose transporter protein in 3T3-L1 adipocytes at a concentration of 30 uM. In kind it is functional, Mus musculus. In a few lines:
as §1

For test [3], the system named is Mus musculus. Nature of the test: Compound was evaluated for in vivo for % glucose normalization in mice at a concentration of 10 mg/kg. In kind it is functional. In a few lines:
(§2)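 Six- to eight-week-old C57BL/6J-ob/ob mice, acclimated 1 week, bled retroorbitally before treatment. Oral gavage once daily for four days in 0.25% (w/v) methylcellulose in water, unadjusted pH. Bled again 24 h after the fourth dose. Plasma glucose read by hexokinase UV method. Expressed as % normalization: vehicle = 0%, ciglitazone 50 mg/kg = 100%.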

Test [4] deals with Mus musculus. Nature of the test: Compound was evaluated for in vivo for % glucose normalization in mice at a concentration of 2.5 mg/kg. In kind it is functional. The method, boiled down:
as §2

Test [5] concerns Mus musculus. The test is described as follows: Compound was evaluated for in vivo for % glucose normalization in mice at a concentration of 5 mg/kg. Type of test: functional. The method, boiled down:
as §2

The nature of test [6]: In vitro stimulation of 2-Deoxyglucose uptake in L6 myocytes from rat skeletal myoblasts at a concentration of 10 uM. Type of test: functional. In a few lines: (§3)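 Rat L6 myoblasts grown 14 days in MEMalpha + 2% FBS to fuse into myocytes, then serum-depleted 5 h. Uptake of 0.1 mM [1-14C]2-deoxyglucose in Dulbecco's PBS (+Ca, Mg) for 10 min at room temperature, stopped by ice-cold saline washes. Cells dissolved in 0.1 M NaOH and scintillation counted. Reported relative to 1 µM insulin set at 1.0.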

Test [7] is described as follows: In vitro stimulation of 2-Deoxyglucose uptake in L6 myocytes from rat skeletal myoblasts at a concentration of 3 uM. Type of test: functional. In a few lines:
as §3

The nature of test [8]: In vitro stimulation of 2-Deoxyglucose uptake in L6 myocytes from rat skeletal myoblasts at a concentration of 30 uM. Type of test: functional. In a few lines:
as §3

For test [9], the system named is Mus musculus. The test is described as follows: In vivo percent glucose normalization in mice at a concentration of 25 mg/kg. In kind it is functional. The method, boiled down:
as §2

Regarding `O=C1NC(=O)C(Cc2ccc3c(c2)CC[C@H](Cc2ccccc2)O3)S1` (some centres not stated) [ENGLITAZONE], the GT fold stimulation is 1.13 in the test on 3T3-L1 [1] and 1.24 with 3T3-L1 [2]. Further, the Glucose normalisation in the test on Mus musculus [3] is recorded as 90%; with Mus musculus [4], 31%; in the test with Mus musculus [5], 73%; with Mus musculus [9] it was 88%. Also, the 2-DG uptake stimulation was found to be 0.91 in [6], 0.77 in test [7] and 1.27 in test [8].
As for `O=C1NC(=O)C(Cc2ccc3c(c2)CCC(Cc2ccccc2)O3)S1` (configuration not stated), the GT fold stimulation with 3T3-L1 [1] was found to be 1.14; with 3T3-L1 [2] it was 1.48. Besides, the Glucose normalisation in the test with Mus musculus [3] is on record as 70%; with Mus musculus [4], 29%; in the test on Mus musculus [5], 48%; in the test with Mus musculus [9] it was 91%. Also, the 2-DG uptake stimulation in test [6] was found to be 1.29; in [7], 0.91; in test [8] it was 1.14.
Turning to `O=C1NC(=O)C(Cc2ccc3c(c2)CCC(Cc2ccc(OCc4ccccc4)cc2)O3)S1` (configuration not stated), the GT fold stimulation in the test on 3T3-L1 [1] came to 1.48; in the test with 3T3-L1 [2], 1.59. Further, the Glucose normalisation with Mus musculus [3] was 100%; in the test on Mus musculus [4], 19%; with Mus musculus [5] it was 73%; with Mus musculus [9] it was 95%. For the same compound, the 2-DG uptake stimulation in test [6] is 1.53; in [7], 1.42; in test [8] it was 1.34.
